# Experimental data reported in ChEMBL document CHEMBL2429794, “Tuning the antibacterial activity of amphiphilic neamine derivatives and comparison to paromamine homologues” (J Med Chem, 2013).
# Assays:
# Staphylococcus aureus [1] = assay: Antibacterial activity against fluoroquinolone-resistant Staphylococcus aureus 1199B expressing NorA efflux pump after 24 hrs by geometric microdilution method; type: functional
# Method in brief: (§1)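 Broth cultures were incubated in plates at 37 °C, and growth was read as absorbance at 650 nm after 1, 4, 7 and 24 h. Ampicillin (16 mg/L) was the positive control and DMSO the negative control. Each MIC (μg/mL) is the average of at least three determinations.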
# Staphylococcus aureus [2] = assay: Antibacterial activity against Staphylococcus aureus expressing aminoglycoside-[…] after 24 hrs by geometric microdilution method; type: functional; method in brief: as §1
# Staphylococcus aureus [3] = assay: microbe, parasite or virus in culture; conditions: ATCC 25923, 24 h
# Staphylococcus aureus [4] = assay: Antibacterial activity against Staphylococcus aureus expressing aminoglycoside-6'-N-acetyltransferase/2''-O-phosphoryltransferase after 24 hrs by geometric microdilution method; type: functional; method in brief: as §1
# Staphylococcus aureus [5] = assay: Antibacterial activity against Staphylococcus aureus expressing aminoglycoside-3'-O-phosphoryltransferase after 24 hrs by geometric microdilution method; type: functional; method in brief: as §1
# Escherichia coli [6] = assay: Antibacterial activity against Escherichia coli L58058.1 expressing ANT2''-1A after 24 hrs by geometric microdilution method; type: functional
# Staphylococcus aureus [7] = assay: Antibacterial activity against vancomycin-resistant Staphylococcus aureus VRS2 after 24 hrs by geometric microdilution method; type: functional; method in brief: as §1
# Staphylococcus aureus [8] = assay: Antibacterial activity against healthcare-acquired methicillin-resistant Staphylococcus aureus ATCC 33592 after 24 hrs by geometric microdilution method; type: functional; method in brief: as §1
# Pseudomonas aeruginosa [9] = assay: Antibacterial activity against Pseudomonas aeruginosa F03 expressing AAC6'-2A after 24 hrs by geometric microdilution method; type: functional
# Escherichia coli [10] = assay: microbe, parasite or virus in culture; conditions: ATCC 25922, 24 h
# Pseudomonas aeruginosa [11] = assay: Antibacterial activity against Pseudomonas aeruginosa PA22 (PT629) expressing MexXY after 24 hrs by geometric microdilution method; type: functional
# Escherichia coli [12] = assay: Antibacterial activity against Escherichia coli PAZ505H8101 expressing AAC6'-1B after 24 hrs by geometric microdilution method; type: functional
# Pseudomonas aeruginosa [13] = assay: Antibacterial activity against Pseudomonas aeruginosa ATCC 27853 after 24 hrs by geometric microdilution method; type: functional
# Staphylococcus aureus [14] = assay: Antibacterial activity against 14- and 15-membered macrolide-resistant Staphylococcus aureus expressing MsrA efflux pump after 24 hrs by geometric microdilution method; type: functional; method in brief: as §1
# Klebsiella pneumoniae = assay: Antibacterial activity against Klebsiella pneumoniae ATCC 700603 after 24 hrs by geometric microdilution method; type: functional
# Acinetobacter lwoffii [15] = assay: Antibacterial activity against Acinetobacter lwoffii AI.88-483 expressing APH3'-6A after 24 hrs by geometric microdilution method; type: functional
# Acinetobacter lwoffii [16] = assay: Antibacterial activity against Acinetobacter lwoffii ATCC 17925 after 24 hrs by geometric microdilution method; type: functional; conditions: ATCC 17925, 24 h
Compound,MIC (Staphylococcus aureus [1]) [µg/mL],MIC (Staphylococcus aureus [2]) [µg/mL],MIC (Staphylococcus aureus [3]) [µg/mL],MIC (Staphylococcus aureus [4]) [µg/mL],MIC (Staphylococcus aureus [5]) [µg/mL],"MIC (Escherichia coli [6]; L58058.1, 24 h) [µg/mL]","MIC (Staphylococcus aureus [7]; VRS2, 24 h) [µg/mL]","MIC (Staphylococcus aureus [8]; ATCC 33592, 24 h) [µg/mL]","MIC (Pseudomonas aeruginosa [9]; F03, 24 h) [µg/mL]",MIC (Escherichia coli [10]) [µg/mL],MIC (Pseudomonas aeruginosa [11]) [µg/mL],"MIC (Escherichia coli [12]; PAZ505H8101, 24 h) [µg/mL]","MIC (Pseudomonas aeruginosa [13]; ATCC 27853, 24 h) [µg/mL]","MIC (Klebsiella pneumoniae; ATCC 700603, 24 h) [µg/mL]","MIC (Acinetobacter lwoffii [15]; AI.88-483, 24 h) [µg/mL]",MIC (Acinetobacter lwoffii [16]) [µg/mL],further results
CCCCCCCCCCCCCCCCCCO[C@@H]1[C@@H](N)[C@@H](O[C@H]2[C@H](O)[C@@H](O)[C@H](N)C[C@@H]2N)O[C@H](CN)[C@H]1O,> 128,> 128,> 128,> 128,> 128,–,–,–,–,–,–,–,–,–,–,–,–
NC[C@H]1O[C@H](O[C@H]2[C@H](O)[C@@H](OCCCc3ccc4ccccc4c3)[C@H](N)C[C@@H]2N)[C@H](N)[C@@H](OCCCc2ccc3ccccc3c2)[C@@H]1OCCCc1ccc2ccccc2c1,> 128,128,> 128,64,32,> 128,> 128,128,64,128,128,32,128,–,–,–,MIC (Staphylococcus aureus [14]): 32 µg/mL
GENTAMICIN,–,–,–,–,–,–,–,–,–,–,4,–,–,–,–,–,MIC (Klebsiella pneumoniae): 8 µg/mL; MIC (Escherichia coli [6]): 64 µg/mL; MIC (Staphylococcus aureus [7]): 32 µg/mL; MIC (Acinetobacter lwoffii [15]): 4 µg/mL; MIC (Staphylococcus aureus [8]): 1 µg/mL; MIC (Pseudomonas aeruginosa [9]): > 128 µg/mL; MIC (Escherichia coli [12]): 1 µg/mL; MIC (Pseudomonas aeruginosa [13]): 1 µg/mL
NC[C@H]1O[C@H](O[C@H]2[C@H](O)[C@@H](OCc3ccccc3)[C@H](N)C[C@@H]2N)[C@H](N)[C@@H](OCc2ccccc2)[C@@H]1OCc1ccccc1,> 128,> 128,> 128,> 128,> 128,> 128,64,> 128,> 128,> 128,> 128,> 128,> 128,> 128,> 128,> 128,–
NCC[C@H](O)C(=O)N[C@@H]1C[C@H](N)[C@@H](O[C@H]2O[C@H](CN)[C@@H](O)[C@H](O)[C@H]2O)[C@H](O)[C@H]1O[C@H]1O[C@H](CO)[C@@H](O)[C@H](N)[C@H]1O [AMIKACIN],–,–,–,–,–,2,–,–,4,4,8,64,2,0.5,> 128,0.5,–
NC[C@H]1O[C@H](O[C@H]2[C@H](O)[C@@H](OCCCCc3ccc4ccccc4c3)[C@H](N)C[C@@H]2N)[C@H](N)[C@@H](OCCCCc2ccc3ccccc3c2)[C@@H]1OCCCCc1ccc2ccccc2c1,> 128,128,> 128,128,128,> 128,> 128,> 128,128,128,128,128,128,–,–,–,MIC (Staphylococcus aureus [14]): 128 µg/mL
NC[C@H]1O[C@H](O[C@H]2[C@H](O)[C@@H](OCc3ccc4ccccc4n3)[C@H](N)C[C@@H]2N)[C@H](N)[C@@H](OCc2ccc3ccccc3n2)[C@@H]1OCc1ccc2ccccc2n1,> 128,> 128,128,128,64,> 128,64,64,> 128,> 128,> 128,> 128,> 128,> 128,> 128,128,–
NC[C@H]1O[C@H](O[C@H]2[C@H](O)[C@@H](O[C@H]3O[C@H](CO)[C@@H](O)[C@H](N)[C@H]3O)[C@H](N)C[C@@H]2N)[C@H](N)C[C@@H]1O [TOBRAMYCIN],–,–,–,–,–,64,–,–,128,0.5,1,32,0.5,4,1,0.5,–
CCCCCCCCCCCCCCCCCCO[C@@H]1[C@@H](N)[C@@H](O[C@H]2[C@H](O)[C@@H](OCCCCCCCCCCCCCCCCCC)[C@H](N)C[C@@H]2N)O[C@H](CN)[C@H]1O,> 128,256,> 128,256,128,> 128,> 128,> 128,> 128,> 128,> 128,> 128,> 128,–,–,–,MIC (Staphylococcus aureus [14]): > 128 µg/mL
CCCCO[C@@H]1[C@@H](N)[C@@H](O[C@H]2[C@H](O)[C@@H](OCCCC)[C@H](N)C[C@@H]2N)O[C@H](CN)[C@H]1OCCCC,> 128,> 128,> 128,> 128,> 128,> 128,> 128,> 128,> 128,> 128,> 128,> 128,> 128,> 128,> 128,> 128,–
CCCCCCCCCCCCCCCCCCO[C@@H]1[C@@H](O)[C@H](O[C@H]2O[C@H](CN)[C@@H](O)[C@H](O)[C@H]2N)[C@@H](N)C[C@H]1N,> 256,> 256,> 128,> 256,> 256,–,–,> 128,–,–,–,–,–,–,–,–,–
CCCCO[C@@H]1[C@@H](N)[C@@H](O[C@H]2[C@H](O)[C@@H](OCCCC)[C@H](N)C[C@@H]2N)O[C@H](CN)[C@H]1O,> 128,> 128,> 128,128,> 128,> 128,> 128,> 128,> 128,> 128,> 128,> 128,> 128,> 128,> 128,64,–
NC[C@H]1O[C@H](O[C@H]2[C@H](O)[C@@H](OCc3ccccc3)[C@H](N)C[C@@H]2N)[C@H](N)[C@@H](OCc2ccccc2)[C@@H]1O,> 128,> 128,> 128,> 128,> 128,–,–,–,–,–,–,–,–,–,–,–,–
N[C@H]1[C@@H](O[C@H]2[C@H](O)[C@@H](O)[C@H](N)C[C@@H]2N)O[C@H](CO)[C@@H](O)[C@@H]1O [PAROMAMINE],> 128,> 128,32,> 128,> 128,> 128,> 128,> 128,> 128,> 128,> 128,> 128,> 128,–,–,–,MIC (Staphylococcus aureus [14]): > 128 µg/mL
